# The list is not random: actives were taken first. Their share in the collection is about 3.5%.
# MrgX1 antag = blocks BAM8-22 activation of human MrgX1 receptor. 310,000 compounds, 1.3% hits. Q96LB2. AID 588676. B-score at 10 µM. MRGX1-HEK293 calcium flux, Fluo-4, BAM8-22 antagonism; active compounds read low;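 active means calcium-response B-score plate-corrected more than 3 library SD below zero, starting fluorescence within 5 deviations, no agonist response on first addition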;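 further: peak minus trough fluorescence over baseline after final BAM8-22 challenge near maximal dose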
# Target sequence (Q96LB2 whole entry, looked up): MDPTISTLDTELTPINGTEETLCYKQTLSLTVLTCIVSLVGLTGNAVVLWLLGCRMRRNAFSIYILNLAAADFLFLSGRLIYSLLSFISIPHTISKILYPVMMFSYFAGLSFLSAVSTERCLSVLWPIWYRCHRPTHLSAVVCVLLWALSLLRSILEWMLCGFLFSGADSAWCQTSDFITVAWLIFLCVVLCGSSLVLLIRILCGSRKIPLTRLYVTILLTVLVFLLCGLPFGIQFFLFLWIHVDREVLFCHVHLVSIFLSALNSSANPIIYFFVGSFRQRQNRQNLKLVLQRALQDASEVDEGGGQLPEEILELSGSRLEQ
# RGS4 act = potentiators or activators of RGS4; HEK293 M3R/inducible RGS4, carbachol calcium flux Fluo4; active compounds read low; B-score at 10 µM; 310,000 compounds, 0.92% hits;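 active means B-score of the integrated calcium signal more than 4 SD below the library mean, with starting fluorescence not abnormally high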;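 further: negative B-score means reduced calcium response which marks RGS4 activation or potentiation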
#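 test system = M3R-expressing HEK293 line, RGS4 induced by doxycycline | probe or stimulus = carbachol at ECmax as muscarinic agonist stimulus | timing = dye loading 30 min 37 °C, buffer rest 30 min RT | signal = calcium dye Fluo4 fluorescence | evaluation = B score from integrated fluorescence ratio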
# MrgX1 PAM = human MrgX1 positive allosteric modulation, primary screen; AID 588675; B-score at 10 µM; MrgX1-HEK293, Fluo-4 calcium flux, FDSS; active compounds read high; 310,000 compounds, 0.63% hits;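 active means plate-corrected calcium response at least 3 library SD above typical, normal starting fluorescence, not activating the receptor alone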;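 further: compound read alongside a low EC10 to EC30 dose of BAM8-22 agonist; peak minus trough fluorescence over baseline measured at the second addition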
# MrgX1 ag = human MrgX1 receptor agonism, primary screen | Q96LB2 | MrgX1-HEK293 cells, Fluo-4 calcium fluorescence, agonist mode; active compounds read high | B-score at 10 µM | 310,000 compounds, 0.44% hits | AID 588627;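 active means calcium response B-score plate-corrected fluorescence ratio at least 3 library SD, with starting fluorescence B-score inside 5 SD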
#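 times = overnight plating, then 30 min 37 °C plus 30 min room-temperature dye loading | assay system = stable human MrgX1 HEK293 cell line | input = fifteen thousand cells per well | signal = kinetic calcium dye fluorescence, Fluo-4 NW | dosing = compound delivered in addition one of three | read-out = B-scored fluorescence response ratio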
# RGS4 inh = human RGS4 inhibition; P49798; HEK293 M3R/RGS4 inducible, Fluo-4 calcium flux; active compounds read high; triggered by carbachol at its EC20; B-score at 10 µM; 310,000 compounds, 0.45% hits; AID 463165;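 active means B-score, a plate-corrected calcium signal, over three deviations above library mean, with baseline fluorescence within five deviations of library mean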;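 further: RGS4 expression induced by doxycycline in cells with stable M3 receptor; B-score is computed from the integrated fluorescence ratio over baseline after carbachol; higher B-score means a larger calcium signal and so more RGS4 inhibition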
# Target sequence (P49798 whole entry, looked up): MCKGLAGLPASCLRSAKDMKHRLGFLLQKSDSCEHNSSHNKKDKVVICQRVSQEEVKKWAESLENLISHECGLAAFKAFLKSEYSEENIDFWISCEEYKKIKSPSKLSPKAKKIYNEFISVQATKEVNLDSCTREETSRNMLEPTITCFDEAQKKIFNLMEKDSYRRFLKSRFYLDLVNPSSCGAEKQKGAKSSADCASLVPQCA
# The depositor's hits bear a star; i = inactive; . = no result given.
SMILES,MrgX1 antag,RGS4 act,MrgX1 PAM,MrgX1 ag,RGS4 inh
O=C(NCC1CCCO1)c1ccc2c(c1)N(Cc1ccccc1)CCS2 (centres undefined),i,i,i,i,i
CNC(=S)N/N=C/c1c(C)nn(-c2ccccc2)c1Cl,i,i,i,i,i
CC1(C)CC(=O)C/C(=N/NC(=O)COc2ccc3ccccc3c2Br)C1,-8*,i,i,i,i
Cc1c(C(=O)Nc2ccccc2F)sc2ncn(CC(=O)N3CCOCC3)c(=O)c12,i,i,i,i,i
Cc1ccc2c(c1)nnn2C1CCN(S(=O)(=O)c2ccc(C(=O)NC3CCCC3)cc2)CC1,i,i,i,i,i
Cc1ccc2nc(-c3cccc(NS(C)(=O)=O)c3)cc(-c3ccccc3)c2c1,i,i,i,i,i
CCN(CC)CCn1c2ccccc2c2nc3ccc([N+](=O)[O-])cc3cc21,i,i,i,i,i
CCOCCOC(=O)c1cccc2c1-c1ccccc1C2=O,i,i,i,i,i
COc1ccc(-c2cc(=O)oc3c(C)c(OC(C)C(=O)NCc4ccccn4)ccc23)cc1 (centres undefined),i,i,i,i,i
O=C(CCC1CCCCC1)NCCN1C2=NC[C@@H](Cc3ccccc3)N2C[C@H]1Cc1ccc(O)cc1,i,-7.07*,i,i,i
O=C1C=CC(=O)N1CCNc1ncc(C(F)(F)F)cc1Cl,.,-7.94*,.,.,i
CNC(=O)COc1ccc(S(=O)(=O)Nc2ccc(C)cc2)cc1,i,i,i,i,i
Cc1ccc(-c2nc3ccc(Cl)cc3c(=O)n2O)cc1,i,i,i,36.9*,i
CSCC[C@H](NC(=O)N1CCn2c1nc1ccccc12)C(=O)N[C@H](Cc1ccccc1)C(=O)O,-7.64*,i,i,i,i
CC(C)(C)c1ccc(C(=O)N2CCCC2c2cccs2)cc1 (centres undefined),i,i,i,i,i
c1ccc2c(c1)OCC(c1csc3ncnc(N4CCCCC4)c13)O2 (centres undefined),i,i,i,i,i
CC(=O)Nc1ccc(NC(=O)CCCn2cnc3ccccc3c2=O)cc1,i,i,i,i,i
O=C(O)c1ccc(Nc2nc(-c3cccnc3)nc3ccccc23)cc1,i,i,i,i,i
Cc1[nH]c2ccccc2c1C(=O)CSc1ccc(Cl)cc1,i,i,i,i,i
N#CCCS(=O)(=O)c1nnnn1-c1ccccc1,i,.,i,42.2*,.
CC(=O)Nc1ccc(S(=O)(=O)N(C)CC(=O)OCC(=O)N(C)C2CCS(=O)(=O)C2)cc1 (centres undefined),i,i,i,i,i
O=C(NCc1ccccc1)c1sc(=S)n2c1[nH]c(=O)c1ccccc12,i,i,i,50.9*,i
O=C(N/N=C/c1cc([N+](=O)[O-])ccc1O)C(O)(c1ccccc1)c1ccccc1,i,i,9.37*,i,i
COc1ccc(CN(C)Cc2ccccc2)c(OC)c1OC,i,i,i,i,i
CCN(CC(=O)Nc1ccc(C)c(S(=O)(=O)N2CCOCC2)c1)Cc1ccccc1,i,i,i,i,i
SMILES,MrgX1 antag,RGS4 act,MrgX1 PAM,MrgX1 ag,RGS4 inh
CC1(C)CC(=O)C2=C(C1)NC1=C(C(=O)c3ccccc31)C2c1cc([N+](=O)[O-])ccc1O (centres undefined),i,i,i,i,i
CCCOc1ccc(N2C(=O)CC(N(CCc3ccc(OC)cc3)C(=O)c3ccccc3)C2=O)cc1 (centres undefined),-4.64*,i,i,i,i
COc1ccc(N/C(C)=C/C(=O)c2ccccc2)cc1,i,i,i,i,i
O=C(Cn1ccnc1[N+](=O)[O-])NCc1ccccc1,i,-7.65*,i,i,i
C=CCNCc1cc(=O)n2c(-c3ccccc3)csc2n1,i,-8.75*,i,i,i
COc1cc(N2CCCC2)c(OC)cc1/C=C(/C#N)c1ccc(Br)cc1,-4.59*,i,i,i,i
Cc1coc2cc3oc(=O)c(CCC(=O)NCCCn4ccnc4)c(C)c3cc12,i,i,i,i,i
N=c1c(-c2nc3ccccc3[nH]2)cc(C(=O)c2cccs2)nn1-c1ccccc1,i,-8.56*,i,i,i
Cc1cccc(NC(=O)C2CCN(S(=O)(=O)c3c(C)nn(C)c3C)CC2)n1,i,i,i,i,i
O=C(c1ccc(=O)n(Cc2ccc(Cl)c(Cl)c2)c1)N1CCOCC1,-7.44*,i,i,i,i
N#C/C(=C\c1ccccn1)c1nc2ccccc2s1,-7.25*,i,i,i,i
NC(=S)NN=C1c2cc(OCCN3CCOCC3)ccc2-c2ccc(OCCN3CCOCC3)cc21,i,-7.38*,i,i,i
Cc1ccc(Cl)cc1NC(=O)Nn1cnnc1,i,i,i,i,i
CC1(C)CC(=O)c2sc(NS(C)(=O)=O)nc2C1,i,i,i,i,i
O=C1NCCCc2c1oc1ccc(O)cc21,i,i,i,i,i
COc1ccc(NC(=O)c2cc3ccc4c5ccccc5[nH]c4c3cc2O)cc1,i,i,i,i,i
Cc1ccc(SCc2cc(-c3ccc(Cl)cc3)on2)cc1,i,-7.58*,i,i,i
Cn1cc(/C=C/C(=O)c2ccccc2)c2ccccc21,i,i,i,i,i
CCCCNc1c(-c2ccc(SC(C)CC)cc2)nc2ccccn12 (centres undefined),i,-7.52*,i,i,i
C[C@H]1CN=C2N(CCNC(=O)CCC3CCCCC3)[C@H](Cc3ccc(O)cc3)CN21,i,i,i,i,i
CC[C@@H](C)[C@H](NC(=O)OC(C)(C)C)c1nnc(S(=O)(=O)Cc2cc(C)ccc2C)o1,i,i,7.07*,i,i
O=C(O)C1CC(=O)N(CCc2ccc(F)cc2)C1 (centres undefined),i,i,i,i,i

# High-throughput results: PubChem BioAssay, Johns Hopkins Ion Channel Center
